Source: ChEMBL document CHEMBL4261506, “Synthesis and biological evaluation of N-alkyl naphthoimidazoles derived from β-lapachone against Trypanosoma cruzi bloodstream trypomastigotes” (Medchemcomm, 2017)

System: Trypanosoma cruzi
Assay: Trypanocidal activity against bloodstream trypomastigote stage of Trypanosoma cruzi Y isolated from parasite infected Swiss mouse assessed as induction of parasite lysis after 24 hrs by Neubauer chamber based cell counting method
Assay type: functional, organism-based
Settings: not given
How it was run: (§1)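 Y-strain bloodstream trypomastigotes at 5 × 10^6 cells per ml in DME medium plus 10% blood (some runs in DMES without blood), mixed 1:1 with compound diluted in DME at twice final concentration. DMSO final ≤0.1%. Incubated at 4 °C. Cells counted after 24 h; IC50 taken as the concentration giving 50% parasite lysis.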

SMILES | IC50 [µM]
Cc1ccc(-c2nc3c([nH]2)c2c(c4ccccc43)OC(C)(C)CC2)cc1 | 37.5

System: Trypanosoma cruzi
Assay: Trypanocidal activity against trypomastigote stage of Trypanosoma cruzi
Assay type: functional, organism-based
Settings: not given
How it was run: as §1

SMILES | IC50 [µM]
CC1(C)CCc2c(c3ccccc3c3nc(-c4ccccc4)[nH]c23)O1 | 37

System: Trypanosoma cruzi
Assay: Trypanocidal activity against bloodstream trypomastigote stage of Trypanosoma cruzi Y assessed as induction of parasite lysis after 24 hrs by Neubauer chamber based cell counting method
Assay type: functional, organism-based
Settings: not given
How it was run: as §1

SMILES | IC50 [µM]
CC1(C)CCc2c(c3ccccc3c3nc(-c4ccc([N+](=O)[O-])cc4)[nH]c23)O1 | 250
COc1ccccc1-c1nc2c([nH]1)c1c(c3ccccc32)OC(C)(C)CC1 | > 6500
CC1(C)CCc2c(c3ccccc3c3nc(-c4ccc(C(F)(F)F)cc4)[nH]c23)O1 | 250
CC1(C)CCc2c(c3ccccc3c3nc(-c4cccs4)[nH]c23)O1 | 170
Cc1cccc(-c2nc3c([nH]2)c2c(c4ccccc43)OC(C)(C)CC2)c1 | 37.5
CCCCCCCCn1cnc2c3ccccc3c3c(c21)CCC(C)(C)O3 | 180
CC1(C)CCc2c(c3ccccc3c3nc[nH]c23)O1 | 89.5
CCCCCCn1cnc2c3c(c4ccccc4c21)OC(C)(C)CC3 | 42.5
CC1(C)CCc2c(c3ccccc3c3nc(-c4ccc(Cl)cc4Cl)[nH]c23)O1 | > 4000
CCCn1cnc2c3ccccc3c3c(c21)CCC(C)(C)O3 | 172
CC1(C)CCc2c(c3ccccc3c3nc(-c4ccccc4C#N)[nH]c23)O1 | > 6500
CCCCn1cnc2c3c(c4ccccc4c21)OC(C)(C)CC3 | 106
CCCCCCCn1cnc2c3c(c4ccccc4c21)OC(C)(C)CC3 | 407
CC1(C)CCc2c(c3ccccc3c3nc(-c4c(Cl)cccc4Cl)[nH]c23)O1 | 2120
CCCCCCCCn1cnc2c3c(c4ccccc4c21)OC(C)(C)CC3 | 376
CCCCCCCCCn1cnc2c3ccccc3c3c(c21)CCC(C)(C)O3 | 295
CCCCCCCCCCCCn1cnc2c3c(c4ccccc4c21)OC(C)(C)CC3 | > 500
CCCCCn1cnc2c3ccccc3c3c(c21)CCC(C)(C)O3 | 124
CC1(C)CCc2c(c3ccccc3c3nc(-c4cccc5ccccc45)[nH]c23)O1 | 1680
COc1cc(-c2nc3c([nH]2)c2c(c4ccccc43)OC(C)(C)CC2)ccc1O | 252
CCCCCCCCCn1cnc2c3c(c4ccccc4c21)OC(C)(C)CC3 | 195
CCCCCCn1cnc2c3ccccc3c3c(c21)CCC(C)(C)O3 | 31.5
CCCCn1cnc2c3ccccc3c3c(c21)CCC(C)(C)O3 | 123
COc1ccc(-c2nc3c([nH]2)c2c(c4ccccc43)OC(C)(C)CC2)cc1 | 250
CCCn1cnc2c3c(c4ccccc4c21)OC(C)(C)CC3 | 99.7
CCCCCCCn1cnc2c3ccccc3c3c(c21)CCC(C)(C)O3 | 99
CCCCCCCCCCCCn1cnc2c3ccccc3c3c(c21)CCC(C)(C)O3 | 192
CCCCCn1cnc2c3c(c4ccccc4c21)OC(C)(C)CC3 | 92.7

System: Trypanosoma cruzi
Assay: Potency index, ratio of benznidazole IC50 to test compound IC50 for bloodstream trypomastigote stage of Trypanosoma cruzi Y
Assay type: functional
Settings: not given

SMILES | Ratio IC50
CCCCCCn1cnc2c3c(c4ccccc4c21)OC(C)(C)CC3 | 2.2
CCCCCCn1cnc2c3ccccc3c3c(c21)CCC(C)(C)O3 | 3.2

System: not listed separately
Assay: Cytotoxicity against Swiss mouse peritoneal macrophages after 24 hrs by Prestoblue assay
Assay type: cell-based, Peritoneal macrophage
Settings: read-out: LC50

SMILES | CC50 at 24 h [µM]
CCCCCCn1cnc2c3c(c4ccccc4c21)OC(C)(C)CC3 | 117
CCCCCCn1cnc2c3ccccc3c3c(c21)CCC(C)(C)O3 | 422

System: not listed separately
Assay: Selectivity index, ratio of LC50 for Swiss mouse peritoneal macrophages to IC50 for bloodstream trypomastigote stage of Trypanosoma cruzi Y
Assay type: toxicity
Settings: read-out: Ratio LC50/IC50
How it was run: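 Y strain bloodstream trypomastigotes at 5 × 10^6 cells/ml in DME plus 10% blood, mixed 1:1 with compound at twice the final concentration, 24 h at 4 °C, counted; IC50 = 50% lysis. […] Index = LC50/IC50. DMSO final ≤0.1%.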

SMILES | selectivity ratio
CCCCCCn1cnc2c3c(c4ccccc4c21)OC(C)(C)CC3 | 2.7
CCCCCCn1cnc2c3ccccc3c3c(c21)CCC(C)(C)O3 | 13.4
